Measured values reported in paper PMC2900601 (Cell, 2009).
Changes are numbered by the printed parent chain. Like-named read-outs stand apart in the source and are kept apart here. Where no end group is shown, it is not given here. [ ]: non-standard residue; d: D form. pT = C[C@@H](OP(=O)(O)O)[C@H](N)C(=O)O; pS = N[C@@H](COP(=O)(O)O)C(=O)O

Experiments:
[1] = target: Schizosaccharomyces pombe Nbs1 N-terminal FHA/BRCT-repeat fragment (1-324) (Schizosaccharomyces pombe) (UniProt O43070); assay: ITC
[2] = target: human Nbs1 N-terminal FHA/BRCT-repeat fragment (1-382) (human) (UniProt O60934); assay: ITC
[3] = target: T1, human Nbs1 (hNbs1) FHA/BRCT fragment (1-382) (Homo sapiens, UniProt O60934); assay: ITC of phosphopeptides with wild-type hNbs1 N-terminal fragment; assay type: binding
T1 sequence (O60934 1-382): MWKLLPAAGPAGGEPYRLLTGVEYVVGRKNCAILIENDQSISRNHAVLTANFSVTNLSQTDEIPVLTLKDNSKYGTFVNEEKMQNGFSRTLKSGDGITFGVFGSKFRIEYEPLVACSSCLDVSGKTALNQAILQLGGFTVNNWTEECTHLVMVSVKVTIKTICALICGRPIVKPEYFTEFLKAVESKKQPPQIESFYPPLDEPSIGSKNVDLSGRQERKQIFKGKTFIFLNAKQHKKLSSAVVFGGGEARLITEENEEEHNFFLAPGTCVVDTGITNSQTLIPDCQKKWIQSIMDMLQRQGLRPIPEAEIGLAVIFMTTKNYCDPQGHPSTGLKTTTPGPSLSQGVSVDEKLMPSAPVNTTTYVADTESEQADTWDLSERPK

[4] = target: T2, spNbs1 FHA/BRCT2 region (1-324) (Schizosaccharomyces pombe, UniProt O43070); assay: ITC of phosphopeptides with wild-type spNbs1 N-terminal fragment; assay type: binding
T2 sequence (O43070 1-324): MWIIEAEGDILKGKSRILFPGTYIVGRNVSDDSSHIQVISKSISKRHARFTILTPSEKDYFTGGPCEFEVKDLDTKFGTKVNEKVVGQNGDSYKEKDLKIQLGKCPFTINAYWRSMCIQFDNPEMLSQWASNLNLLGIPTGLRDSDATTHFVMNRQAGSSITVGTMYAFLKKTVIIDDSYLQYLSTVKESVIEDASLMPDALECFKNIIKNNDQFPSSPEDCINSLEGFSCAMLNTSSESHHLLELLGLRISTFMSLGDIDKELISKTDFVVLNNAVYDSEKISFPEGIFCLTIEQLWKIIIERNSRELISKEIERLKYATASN
In short: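 Purified recombinant […] N-terminal fragment of S. pombe Nbs1 titrated by ITC with the same Mdc1 phosphothreonine peptide used for the human protein. An unphosphorylated peptide of identical sequence was also tested. Affinity was derived from the titration.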

hNbs1 (1-382) K160M = target: T3, hNbs1 (1-382) K160M (human, UniProt O60934 1-382, K160M); assay: ITC
T3 sequence: T1 sequence (O60934 1-382) with K160M

[5] = target: T4, human Nbs1 N-terminal FHA/BRCT-repeat fragment (1-382) (human, UniProt O60934 1-382); assay: ITC
T4 sequence: T1 sequence (O60934 1-382)

hNbs1 (1-382) R28A = target: T5, hNbs1 (1-382) R28A (human, UniProt O60934 1-382, R28A); assay: ITC
T5 sequence: T1 sequence (O60934 1-382) with R28A

hNbs1 (1-382) S42A = target: T6, hNbs1 (1-382) S42A (human, UniProt O60934 1-382, S42A); assay: ITC
T6 sequence: T1 sequence (O60934 1-382) with S42A

spNbs1 (1-324) R27A = target: T7, spNbs1 (1-324) R27A (Schizosaccharomyces pombe, UniProt O43070 1-324, R27A); assay: ITC
T7 sequence: T2 sequence (O43070 1-324) with R27A

Ctp1 Site 1 di-phosphorylated peptide (pSer-77/pThr-79)
fold weaker binding than the di-phosphorylated Site 2 peptide [1]: 30 fold

Ctp1 Site 1 peptide phosphorylated only on pThr-79
fold weaker binding than the di-phosphorylated Site 1 peptide [1]: 8 fold

Ctp1 Site 2 di-phosphorylated peptide (pSer-87 and pThr-89)
Kd [1]: 50 nM

Ctp1 Site 2 peptide phosphorylated only on pThr-89
fold weaker binding than the di-phosphorylated Site 2 peptide [1]: 10 fold

Ctp1 peptide containing singly phosphorylated Thr-78
Kd [1]: 200 nM

Mdc1 SDpTD mono-phosphorylated peptide
fold reduced affinity against the di-phosphorylated Mdc1 peptide [2]: 17 fold

Mdc1 pSDpTD motif di-phosphorylated peptide (Mdc1 residues 325-336) (from UniProt Q14676 325-336)
Kd [1]: 500 nM | Kd [2]: 1000 nM | stoichiometry N [2]: > 1

pSDTD: Mdc1 peptide of the same sequence in which the threonine was not phosphorylated (GFID[pS]DTDAEEE)
binding to hNbs1 (in words) [3]: neither spNbs1 nor hNbs1 bound | binding to hNbs1 (in words) ([3]; listed as mono-phosphorylated pSDTD): lack of hNbs1 interactions | binding to spNbs1 (in words) [4]: neither spNbs1 nor hNbs1 bound

FID[pS]D[pT]DVEEE [di-phosphorylated peptide with a core consensus of all six Mdc1 motifs (FIDpSDpTDVEEE)]
fold reduction of stoichiometry against wild-type hNbs1 (hNbs1 (1-382) K160M): ~2 fold | stoichiometry N [5]: > 1 | fold reduction of stoichiometry against wild-type hNbs1 (hNbs1 (1-382) R28A): ~2 fold | fold reduction of stoichiometry against wild-type hNbs1 (hNbs1 (1-382) S42A): ~2 fold

GFID[pS]D[pT]DAEEE [Mdc1 pSDpTD motif di-phosphorylated peptide (Mdc1 residues 325-336)]
fold reduction of apparent binding affinity against wild-type spNbs1 (spNbs1 (1-324) R27A): ~100 fold
